Screens as filed in PubChem.
This is a sample that favours compounds with a hit; in the whole collection about 3.8% have one here.
SDO1 yeast rescue – growth rescue of sdo1-depleted yeast, primary screen, S. cerevisiae, bone marrow failure model. S. cerevisiae sdo1-depleted JHY4D growth rescue, OD600 30 h; hits give high values; pdr5 snq2 efflux-pump mutant strain. z-score at 10 µM. 0.21% of 140,000 active;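 active = z-score above 3 at both the 24 hr and the 30 hr optical density reads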;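 note: z-score against mean and SD of all compound wells on the same plate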
Yeast growth inh – growth inhibitors of yeast BB579 in restrictive medium, primary screen, yeast lifespan-shortening project, S. cerevisiae; OD615, 48 h; 0.51% of 140,000 active; inhibition, % at 10 µM;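 active = inhibition above a set limit, 3 SD over the mean compound inhibition, cut at about 44% in these data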
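System: Saccharomyces cerevisiae DeaD strain BB579, replicative lifespan model yeast. Buffer or medium: restrictive glucose-based CSMM-D medium. Doses: one dose, 10 µM compound with 0.25% DMSO. Timing: 4 h preincubation and 48 h exposure at 30 °C. Detection: turbidity as optical density at 615 nm. Benchmarks: amphotericin B 10 µg/mL, positive.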
Yeast life ext – compounds extending yeast replicative lifespan, primary screen, S. cerevisiae, OD615; S. cerevisiae growth with nicotinamide; deaD strain in restrictive glucose medium; inhibition of the nicotinamide effect, % at 10 µM; 0.68% of 130,000 active; AID 775, 2007;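 active = inhibition above a set limit, placed 3 SD over the median of all compounds, cut at about 26% in these data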;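 note: 0% = nicotinamide-treated wells and 100% = cells grown without nicotinamide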
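Assay system: engineered S. cerevisiae DeaD replicative-lifespan strain, galactose-grown log-phase cells; medium: restrictive CSMM-D dextrose medium; also added: nicotinamide, 1.5 mM, co-present with compound; schedule: 48 h compound exposure at 30 °C, humidified; detection: absorbance at 615 nm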
Measles CPE – compounds protecting cells from measles virus cytopathic effect, primary screen, measles RdRp inhibitor project, single point, MLSMR library, absorbance | Measles virus-infected cells, CPE protection | protection (pct of control), % at 4 µM | 1.5% of 140,000 active; in the data active = protection mostly above about 24%, no sharp cut-off; inactive = mostly below about 26%
RAM inhibit – inhibitors of the yeast RAM network, primary screen, dse1pr::URA3 reporter, 5-FOA selection; AID 868, 2007; 1.8% of 190,000 active; S. cerevisiae dse1pr::URA3 reporter, 5-FOA growth OD615, 2 d; analog-sensitive cbk1-as2 kinase mutant strain; inhibition, % at 50 µM;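 active = inhibition above a set limit, 3 SD over mean compound inhibition, cut at about 8.4% in these data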;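 note: 0% = DMSO-only wells with no growth and 100% = 10 µM 1-NA-PP1 full growth; inhibition rescues growth on 5-FOA so higher OD means more RAM inhibition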
RAM efflux-def – 5-FOA growth of efflux-deficient control yeast, dose response, counter-screen for RAM network inhibitor project, S. cerevisiae, OD615; S. cerevisiae efflux-deficient reporter strain, 5-FOA growth OD615, 2 days; AID 1305, 2008; max inhibition, %; shares compounds with RAM inhibit; 1,200 tested, under 10 active; call rule not given here;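 note: plate controls were vehicle for no effect and reference inhibitor for full effect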
* = called active by the depositor; · = not tested or not shown.

SMILES	SDO1 yeast rescue	Yeast growth inh	Yeast life ext	Measles CPE	RAM inhibit	RAM efflux-def
O=C(Nc1ccccc1C(=O)NCc1ccco1)c1ccccc1	-0.24	-12	-15	13	2	·
O=C(O)CCN1C(=O)/C(=C/c2cn(-c3ccccc3)nc2-c2cccs2)SC1=S	·	·	·	·	12*	2
O=C(Nc1ccc(Cl)c([N+](=O)[O-])c1)C(Sc1ccccc1)c1ccccc1 (stereo not given)	-1.6	-24	0	2	15*	2
CC1CCC2(CC1)NC(=O)N(CC(=O)Nc1ccc3c(c1)OCCO3)C2=O (stereo not given)	·	·	·	·	0	·
COc1ccc(-c2nc3ccccc3c(=O)n2CCOc2c(C)cccc2C)cc1	-0.53	-53	13	4	17*	6
CCN(CC)C(=O)c1sc2c(c1C)c(=O)n(-c1ccc(C)c(C)c1)c(=O)n2CC(=O)NCC1CCCO1 (stereo not given)	·	·	·	·	2	·
CCCCCc1c2c(cc(O)c1C(=O)O)OC(=O)c1c(cc(OC)cc1C(=O)CCCC)O2	·	·	·	·	13*	3
COc1ccccc1/C=C/C(=O)OCC(=O)Nc1ccccc1Sc1ccccc1	-0.82	-31	-1	6	15*	3
CC(C)OC(=O)CSc1nnc(CNc2nc(-c3ccccc3)cs2)n1C	0.05	-22	-14	6	0	·
O=C(c1cc(COc2ccc(F)cc2Cl)on1)N1CCCC(c2ccccc2)C1 (stereo not given)	·	·	·	·	13*	4
O=C(OCc1csc(-c2ccccc2)n1)c1ccc(O)cc1	·	·	·	·	-1	·
CCOc1ccc(S(=O)(=O)N(C)c2ccc(OCC(=O)OCc3c(C)noc3C)cc2)cc1	-0.49	-65	-6	7	12*	2
CCCn1c(=O)c(C(=O)Nc2ccccc2C(=O)OC)c(O)c2ccccc21	-0.79	-38	-7	5	14*	2
c1ccc2c(c1)ccc1ncccc12	·	·	·	·	2	·
O=C1CCC(/C=C/c2ccccc2)=NN1Cc1ccccc1Cl	-1.1	-81	-6	16	23*	1
O=C(CSc1ncccn1)Nc1ccc(S(=O)(=O)N2CCCCC2)cc1	0.01	-45	-17	5	1	·
CCN1CCN(CC(=O)Nc2ccc(Cl)c(S(=O)(=O)N(C)C)c2)CC1	·	·	·	·	1	·
CN(C(=O)COC(=O)C1c2ccccc2Oc2ccccc21)C1CCS(=O)(=O)C1 (stereo not given)	-0.16	16	-7	2	1	·
Cc1ccc(OCc2nc(C#N)c(NCc3ccc4c(c3)OCO4)o2)cc1	-1.6	-51	-19	18	15*	1
O=C(Nc1ccccc1Cl)c1cccc(COc2cc(Cl)ccc2Cl)c1	-0.25	-43	-3	6	12*	5
Cc1cc(C)c(NC(=O)/C(=C/c2ccccc2)c2ccccc2)c(C)c1	-0.7	-4	59	13	13*	3
COc1cc2c(cc1NC(=O)C(C)Sc1ccc(C)cc1)oc1ccccc12 (stereo not given)	-0.15	-49	-5	10	14*	4
COc1cccc(/C=N\NC(=O)c2ccc(Cn3cc(Br)c([N+](=O)[O-])n3)o2)c1O	·	·	·	·	1	·
O=C(N/N=C/c1c[nH]c2ccccc12)c1ccncc1	0.82	-32	3	25	1	·
COc1ccccc1NC(=O)COC(=O)/C=C/c1ccccc1[N+](=O)[O-]	0.49	-40	-2	20	3	·
SMILES	SDO1 yeast rescue	Yeast growth inh	Yeast life ext	Measles CPE	RAM inhibit	RAM efflux-def
CC(NC(=O)COC(=O)c1cc(NS(=O)(=O)c2ccc(Cl)c([N+](=O)[O-])c2)ccc1O)C1CC2CCC1C2 (stereo not given)	0.2	-55	11	9	3	·
CCn1c(=O)c(C(=O)NNS(=O)(=O)c2ccc(Br)cc2)c(O)c2ccccc21	·	·	·	·	3	·
O=C(COC(=O)c1ccccc1Cc1ccccc1)Nc1ccc(SC(F)F)cc1	-0.5	-31	2	14	14*	4
COc1ccc(CNc2oc(COc3ccc(Cl)cc3)nc2C#N)cc1	-0.33	-46	-9	41	13*	3
CCOc1ccccc1NC(=S)NC(=O)CCCOc1ccc(Cl)cc1Cl	-1.3	-88	1	7	12*	2
CC(C)CN(CC(C)C)S(=O)(=O)N1CCC(C(=O)NC2CCCCCCC2)CC1	-1.3	-32	6	13	4	·
S=C(NCc1ccco1)Nc1ccc(Oc2ccccc2)cc1	·	·	·	·	2	·
CC1CCCN(S(=O)(=O)c2ccc(NC(=O)CN3CCN(C)CC3)cc2)C1 (stereo not given)	1.1	-95	-5	6	1	·
N#C/C(=C\c1ccc(-c2ccc(S(=O)(=O)N3CCOCC3)cc2)o1)C(=O)NC1CC1	0.03	-55	4	11	13*	2
Cc1ccc(/C=C/c2ccc(=O)n(Cc3ccccc3Cl)n2)cc1	-1.4	-29	-8	13	13*	3
O=C(CNS(=O)(=O)c1c(Cl)cccc1Cl)OCc1csc(-c2ccccc2)n1	-0.79	-28	-2	2	13*	1
COC(=O)C1=C(NC(=O)c2ccc(C)c(C)c2)CCS1	-0.65	-25	0	25	8	·
O=C(CSc1ccc2c(c1)OCCO2)Nc1ncc(Cl)cc1Cl	-0.49	-71	-9	20	0	·
O=C1CCC(/C=C/c2ccccc2)=NN1Cc1ccc(Cl)c(Cl)c1	-2.6	-28	-13	2	13*	4
COc1ccc(COc2ccsc2C(=O)Nc2ccc(Cl)c(Cl)c2)cc1	0.29	-49	-22	5	14*	2
Nn1c(SCC(=O)N2CCOCC2)nnc1-c1ccccc1Cl	1.3	-15	-3	4	3	·
Cn1c(=O)c2c(ncn2CC(=O)OCC(=O)NC(c2ccccc2)c2ccccc2)n(C)c1=O	1.3	-38	-4	7	14*	1
Cc1ccc(NC(=O)CNC(=O)c2cccs2)cc1S(=O)(=O)Nc1ccc(Cl)cc1	-0.64	-25	-1	5	12*	2
CC(CCc1ccccc1)NC(=O)CNC(=S)N(Cc1cccs1)C1CCCC1 (stereo not given)	·	·	·	·	12*	5
CCCCCCN1C=C/C(=C\C=C(C#N)C#N)c2ccccc21	0.01	-22	15	6	17*	4
COC(=O)c1c(-c2ccc3ccccc3c2)csc1NC(=O)Cc1ccc(OC)c(OC)c1	-0.73	24	-14	25	-1	·
